Screening data deposited in PubChem BioAssay by Sanford-Burnham Center for Chemical Genomics.
Shown are actives, neighbours in structure and some others; about 1.7% of the full set was active somewhere.
DNMT1 block: blocks human DNA methyltransferase DNMT1; P26358; DNMT1 molecular beacon, Hinp1I cleavage, fluorescence; inhibition (reported as % activation of signal), % at 10 µM; hit rate 0.83% among 360,000; in the data active = inhibition above about 50%
LMPTP block: LMPTP (human) inhibition. recombinant LMPTP-A, OMFP fluorogenic substrate, fluorescence intensity. hit rate 0.22% among 360,000. AID 651560. inhibition, % at 20 µM;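 active = compounds that cut the enzyme signal by at least half of the control window in the single-dose screen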;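 note: plate controls were DMSO wells with enzyme plus substrate for no effect and substrate without enzyme for full effect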
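Test system – LMPTP-A enzyme · Amount – LMPTP-A at 0.625 nM final in the reaction · Buffer or medium – Bis-Tris pH 6.0, DTT, detergent · Reagent – OMFP 400 µM · Doses – single 20 µM dose · Schedule – reaction 50 min, room temperature, dark · Detection – fluorescence intensity of OMFP turnover product · Evaluation – percent inhibition versus substrate-only and uninhibited controls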
Scp-1 inhibitor: inhibitors of human Scp-1 phosphatase | Q9GZU7 | Recombinant Scp1, phosphopeptide, malachite green phosphate absorbance | inhibition, % at 20 µM | hit rate 0.88% among 340,000 | AID 493091;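 active = inhibition above about 50% at 20 µM, limit read from the data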;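 note: plate controls were DMSO wells with enzyme for no effect and wells lacking enzyme for full effect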
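Test system: SCP-1 catalytic domain; Buffer or medium: Acidic Tris acetate buffer with magnesium and detergent; Also added: Phosphorylated 17-residue peptide substrate; Compound: single 20 µM dose, 1% DMSO; Schedule: enzyme reaction 45 min at room temperature, colour 5 min, stabilisation 30 min; Signal: Phosphate-binding colour reagent, absorbance read at 630 nm.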
SUMO1-SIM PPI: alters human SUMO1 binding to SIM partners; P63165; SUMO1 binding to a labelled peptide, TR-FRET, 1 h; inhibition, % at 20 µM; hit rate 0.33% among 360,000; in the data active = inhibition above about 37%
STEP inh: blocks human striatal-enriched tyrosine phosphatase. AID 588621. inhibition, % at 20 µM. hit rate 0.25% among 360,000. recombinant STEP, OMFP fluorogenic substrate, fluorescence;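 active = inhibition at 20 µM, scaled per plate between control wells, above about 37%, limit read from the data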;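 note: 0% = DMSO with enzyme and substrate and 100% = substrate only without enzyme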
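Material: STEP (striatal-enriched tyrosine phosphatase) enzyme, cell-free | Medium: 50 mM Bis-Tris pH 6.0 with 2.5 mM DTT and 0.005% Tween 20 | Read-out: Percent inhibition scaled to no-enzyme and uninhibited-enzyme controls, plate-pattern corrected | Signal: Fluorescence read at 480 nm ex / 540 nm em | Times: 20 min reaction, room temperature, in the dark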
Beacon interf DR: shows spectral interference in the DNMT1 beacon assay | shares compounds with DNMT1 block | molecular beacon fluorescence, spectral interference counter-screen | IC50, µM | 200 tested, under 10 active | AID 602382; call rule not given here
DNMT1 confirm: DNMT1 inhibition confirmation, single concentration. shares compounds with DNMT1 block. DNMT1 molecular beacon HinP1I cleavage, fluorescence. inhibition, % at 10 µM. hit rate 8% among 2,300;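 active = average inhibition of at least 30% in the single-concentration confirmation test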
Beacon interf: shows spectral interference in the DNMT1 beacon assay. shares compounds with DNMT1 block. DNMT1 molecular beacon spectral interference counterscreen, fluorescence 485/520. activation (fluorescence interference), % at 10 µM. hit rate 1% among 2,300;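 active = activation of at least 30% at 10 µM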;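 note: DNMT1 catalytic domain with a HinP1I cleavage step and a FAM/dabcyl DNA beacon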
* = called active by the depositor; nt = no result given.

SMILES	DNMT1 block	LMPTP block	Scp-1 inhibitor	SUMO1-SIM PPI	STEP inh	DNMT1 confirm	Beacon interf	others
c1ccc(-c2nccc(-c3ccc(-n4cnc5ccccc54)cc3)n2)cc1	82.0*	8.9	0.2	-5.4	4.6	1.2	-6.8
Cc1ccc(NC(=O)COc2ccc(/C=C3/SC(=Nc4ccccc4)N(Cc4cccnc4)C3=O)cc2)cc1	60.6*	-0.9	6.8	-2.5	0.4	-0.6	-8.5
CCN(CC)c1ccc(C(=C2C=CC(=[N+](CC)CC)C=C2)c2ccccc2)cc1	30.2	1.6	-10.4	-3.9	2.2	nt	nt
C=CCn1c(SCC(C)=O)nc2scc(-c3ccco3)c2c1=O	75.5*	25.0	18.8	24.3	8.7	6.6	4.6
Cc1ccccc1OCCSc1nc2ccccc2n1CCC(=O)O	5.2	0.8	3.8	9.8	2.2	nt	nt
COc1cc(/C=C2\SC(=O)N(Cc3ccc(Cl)cc3)C2=O)cc([N+](=O)[O-])c1O	88.5*	51.4*	58.9*	104.7*	64.7*	19.2	-11.3	Beacon interf DR=>99
CN(Cc1ccc(C(C)(C)C)cc1)C(=O)Cc1ccc(S(=O)(=O)N2CCOCC2)s1	71.4*	1.2	-12.8	1.3	2.3	3.0	2.9
O=C(COC(=O)c1ccc(S(=O)(=O)N2CCCCC2)cc1)Nc1ccccc1	5.4	1.2	-1.1	-0.5	-0.6	nt	nt
O=[N+]([O-])c1ccc2c([N+](=O)[O-])ccc3c2c1CC3	72.9*	31.2	nt	-17.9	4.3	25.1	2.7
Cc1ccc2oc(C(=O)N3CCC(O)(c4cccc(C(F)(F)F)c4)CC3)c(C)c2c1	-12.2	1.6	-2.4	0.9	-2.2	nt	nt
CN1CCN(c2ccc(-c3cc(NC=O)c4ncc(-c5ccccc5)n4c3)cc2)CC1	-13.7	1.5	nt	-65.6	4.9	nt	nt
O=C(O)/C=C\C(=O)Nc1cccc(NC(=O)c2ccccc2)c1	-1.9	-0.6	1.4	6.6	0.6	nt	nt
Cc1cc(N2CCCC2)ccc1NC(=O)COc1ccccc1	63.7*	25.1	-6.9	-12.9	-1.3	1.7	0.7
Cc1cc(/C=C2\SC(=S)N(Cc3ccco3)C2=O)c(C)n1-c1cccnc1	-7.7	6.4	-3.8	-16.8	4.7	nt	nt
O=C(CCN1CCCCC1)c1ccccc1	5.5	-0.8	-6.2	-0.1	-2.5	nt	nt
Cc1ccccc1C(=O)N1CCC(C(=O)Nc2ccccc2N2CCCC2)CC1	1.0	-0.4	-6.9	4.4	-0.9	nt	nt
Cc1cc2nc(-c3ccc(NC(=O)C(C)C)cc3)oc2cc1C	62.9*	0.3	-7.2	-1.4	-3.5	4.4	1.1
Nc1ccc2c3c(cccc13)C(=O)N(c1ccccc1)C2=O	59.7*	-7.3	-10.7	-50.3	-154.0	145.6*	115.1*
COCCN1C(=O)CSCC1(C)C(=O)Nc1ccc2c(c1)OCCO2 (stereo unspecified)	nt	-0.7	nt	5.3	nt	nt	nt
O=C(N/N=C/c1cc(Br)c(O)c(Br)c1)c1cccc(C(F)(F)F)c1	73.6*	-0.8	-4.4	-0.9	-2.3	2.6	1.7
Cc1c(C(=O)O)cccc1-c1ccc(/C=C2\SC(=O)NC2=O)o1	2.7	-3.6	12.0	16.4	5.9	nt	nt
CC1=C(C(=O)OCc2ccccc2)C(c2cccc([N+](=O)[O-])c2)NC(=O)N1CCCCCC(=O)O (stereo unspecified)	5.9	-1.3	-3.8	-7.8	0.4	nt	nt
O=C(N/N=C/c1cc(Cl)ccc1O)c1ccc(Br)cc1	81.3*	71.8*	98.2*	4.9	91.1*	9.2	3.7
COc1ccc(CCNC(=O)Cc2cc3c(cc2[N+](=O)[O-])OCO3)cc1OC	-7.4	-1.3	4.7	-27.3	-1.6	nt	nt
CCc1ccccc1NC(=O)C1CCCN1S(=O)(=O)c1ccc2c(c1)n(C)c(=O)c(=O)n2C (stereo unspecified)	1.2	-1.9	-6.9	5.9	-1.4	nt	nt
CCN(CC)C(=O)Cn1cc(S(=O)(=O)CC(=O)Nc2cc(OC)ccc2OC)c2ccccc21	-0.8	0.2	-7.2	22.5	-2.1	nt	nt
Cc1cc(C)cc(N=C2NC(=O)/C(=C/c3cccs3)S2)c1	-2.0	1.7	20.2	-6.8	-1.0	nt	nt
O=S(=O)(NC1CCCCC1Nc1ccc(Cl)cc1)c1ccccc1 (stereo unspecified)	73.2*	0.9	-7.3	0.3	0.7	1.1	4.0
